Key:
Assay type in all cases: functional
Pseudomonas aeruginosa = test: Antibacterial activity against Pseudomonas aeruginosa at 1 to 10 mg/mL after 24 hrs by agar well diffusion method
How it was run: (§1)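 Agar well diffusion. Bacterial pellets from a 24 h culture (about 10⁴–10⁶ CFU/ml) were spread on nutrient agar (tryptone 1%, yeast extract 0.5%, NaCl 0.5%, agar 1%, pH 7.0). Wells received DMSO solutions at 10 mg/mL, with DMSO as control and tetracycline as reference. Plates ran 24 h at 37 °C. Each zone was measured three times by caliper and averaged; three runs per culture.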

Staphylococcus aureus = test: Antibacterial activity against Staphylococcus aureus at 1 to 10 mg/mL after 24 hrs by agar well diffusion method; how it was run: as §1
Aspergillus flavus [1] = test: Antifungal activity against Aspergillus flavus at 1 to 10 mg/mL after 3 to 4 days by agar well diffusion method
How it was run: (§2)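 Fungi were grown on Sabouraud dextrose agar (glucose–peptone–agar 40:10:15) after single-spore purification. Wells (4 mm × 2 mm) were cut and their bottoms sealed with 0.8% soft agar, then loaded with DMSO solutions at 10 mg/mL. DMSO served as control and amphotericin B as reference. Plates incubated at 30 °C for 3–4 days. Inhibition zone diameter was measured three times by caliper and averaged.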

Candida albicans [2] = test: Antifungal activity against Candida albicans at 1 to 10 mg/mL after 3 to 4 days by agar well diffusion method; how it was run: as §2
Aspergillus flavus [3] = test: Antifungal activity against Aspergillus flavus after 3 to 4 days by agar well diffusion method
How it was run: (§3)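 Agar well diffusion on Sabouraud dextrose agar (glucose–peptone–agar 40:10:15), with cultures purified by single-spore isolation. Wells (4 mm × 2 mm) were sealed at the bottom with 0.8% soft agar and loaded with DMSO solutions. DMSO served as control and amphotericin B as reference. Incubation was 30 °C for 3–4 days; each zone was measured three times by caliper and averaged.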

Candida albicans [4] = test: Antifungal activity against Candida albicans after 3 to 4 days by agar well diffusion method; how it was run: as §3

| Structure (SMILES) | diameter of the inhibition zone (DIZ) (Pseudomonas aeruginosa) [mm] | diameter of the inhibition zone (DIZ) (Staphylococcus aureus) [mm] | diameter of the inhibition zone (DIZ) (Aspergillus flavus [1]) [mm] | diameter of the inhibition zone (DIZ) (Candida albicans [2]) [mm] | MIC (Aspergillus flavus [3]) [µg/mL] | MIC (Candida albicans [4]) [µg/mL] |
| --- | --- | --- | --- | --- | --- | --- |
| O=c1[nH]c(=S)nc2oc3cc(O)ccc3cc1-2 | 14 | 15 | 0 | 0 | < 50 | < 50 |
| COc1cc(C2C(C#N)=C(N)Oc3[nH]c(=S)[nH]c(=O)c32)cc(OC)c1OC (centres undefined) | 13 | 13 | 0 | 10 | < 50 | < 50 |
| CCOC(=O)C1=C(N)Oc2[nH]c(=S)[nH]c(=O)c2C1c1ccc(Cl)cc1 (centres undefined) | 19 | 16 | 0 | 13 | < 50 | < 50 |
| CCOC(=O)C1=C(N)Sc2[nH]c(=S)[nH]c(=S)c2C1c1ccc(Cl)cc1 (centres undefined) | 18 | 16 | 14 | 14 | < 50 | < 50 |
| CCOC=C1C(=O)NC(=S)NC1=O | 13 | 13 | 0 | 12 |  |  |
| NNC=C1C(=O)NC(=S)NC1=O | 18 | 18 | 36 | 0 |  |  |
| COc1cc(C2c3c(nc(N)c(C#N)c3N)Oc3[nH]c(=S)[nH]c(=O)c32)cc(OC)c1OC (centres undefined) | 12 | 13 | 0 | 10 | < 50 | < 50 |
| COc1cc(C2C(C#N)=C(NS(=O)(=O)c3ccccc3)Oc3[nH]c(=S)[nH]c(=O)c32)cc(OC)c1OC (centres undefined) | 13 | 14 | 0 | 12 | < 50 | < 50 |
| COc1cc(C2c3c(nc[nH]c3=O)Oc3[nH]c(=S)[nH]c(=O)c32)cc(OC)c1OC (centres undefined) | 13 | 15 | 0 | 11 | < 50 | < 50 |
| C[C@@H]1[C@H](O)[C@@H](C)/C=C/C=C/C=C/C=C/C=C/C=C/C=C/[C@H](O[C@@H]2O[C@H](C)[C@@H](O)[C@H](N)[C@@H]2O)C[C@@H]2O[C@](O)(C[C@@H](O)C[C@@H](O)[C@H](O)CC[C@@H](O)C[C@@H](O)CC(=O)O[C@H]1C)C[C@H](O)[C@H]2C(=O)O [AMPHOTERICIN B] |  |  | 16 | 19 |  |  |
| CN(C)[C@@H]1C(O)=C(C(N)=O)C(=O)[C@@]2(O)C(O)=C3C(=O)c4c(O)cccc4[C@@](C)(O)[C@H]3C[C@@H]12 [TETRACYCLINE] | 28 | 26 |  |  |  |  |

Reference: ChEMBL document CHEMBL1926503, “Efficient one-pot preparation of novel fused chromeno[2,3-d]pyrimidine and pyrano[2,3-d]pyrimidine derivatives” (2012)
